High-throughput results deposited in PubChem by several laboratories.
Rows were chosen to be rich in hits. Some 1.2% of all compounds tested hit in one or more screens of this group.
APOBEC3G inh = APOBEC3G DNA deaminase inhibitors, primary screen, biochemical, fluorescence, single-stranded DNA substrate, uHTS; recombinant A3G, ssDNA deamination FAM/TAMRA fluorescence; inhibition, % at 20 µM; hit rate 0.28% among 330,000; AID 493012, 2011;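 active = inhibition of at least 40% at 20 µM, with no more than 30% in the related APOBEC3A deaminase screen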;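 note: plate controls were DMSO wells with A3G for no effect and wells lacking A3G enzyme for full effect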
ABHD5-PLIN5 inh = ABHD5-PLIN5 interaction inhibitors, primary screen, cell lysate, split luciferase complementation, luminescence; Split G. princeps luciferase complementation, 4 h; AID 602281, 2012; hit rate 0.78% among 360,000; inhibition, % at 4 µM;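 active = inhibition above the mean inhibition across every tested compound plus 3 SD, cut at about 22% in these data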;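 note: 0% = DMSO only wells and the 100% control is not disclosed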
FN deposition inh = inhibitors of fibronectin matrix deposition, primary screen, AH1F cells, Alexa488-fibronectin fluorescence, plate reader; AH1F fibroblasts, overnight; inhibition, % at 12.6 µM; hit rate 0.086% among 350,000;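 active = mean inhibition across replicates of 30% or more, regardless of how many single replicates reach that level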;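 note: positive control wells lacked labelled fibronectin entirely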
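Assay system: AH1F fibroblast monolayer, labelled fibronectin deposition. Amount: 10000 cells per well. Also added: labelled fibronectin 24 nM. Compound: single-point pinned compound. Incubation: cell attachment 1 h, compound and FN exposure overnight. Detection: fluorescence after three HBSS washes, excitation 485 nm, emission 525 nm. Read-out: inhibition of fibronectin deposition signal.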
A3A deaminase = APOBEC3A ssDNA deaminase inhibitors, primary screen, selectivity assay for APOBEC3G inhibitor project, biochemical, FAM/TAMRA oligo cleavage fluorescence; DNA dC->dU-editing enzyme APOBEC-3A (Homo sapiens), P31941; recombinant A3A, FAM/TAMRA ssDNA deamination fluorescence; inhibition, % at 20 µM; hit rate 0.41% among 330,000; AID 493011, 2011;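 active = at least 40% inhibition at 20 µM here, with at most 30% in a related deaminase screen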;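 note: plate controls were A3A with DMSO for no effect and wells lacking A3A enzyme for full effect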
Target sequence (P31941 whole entry, looked up): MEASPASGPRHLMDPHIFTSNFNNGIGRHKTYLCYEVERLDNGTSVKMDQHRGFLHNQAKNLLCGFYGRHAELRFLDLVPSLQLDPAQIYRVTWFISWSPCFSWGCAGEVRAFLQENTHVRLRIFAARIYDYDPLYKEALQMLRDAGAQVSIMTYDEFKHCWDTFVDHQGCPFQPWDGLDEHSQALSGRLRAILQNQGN
ABHD5-PLIN5 conf = ABHD5-PLIN5 interaction inhibitors, confirmation, biochemical, luminescence; hit rate 67% among 2,200; AID 651612, 2012; inhibition, % at 4 µM; shares compounds with ABHD5-PLIN5 inh; in the data active = inhibition above about 23%;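 note: 0% = DMSO vehicle wells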
HNF4 split-luc = HNF4 dimerization inhibitors, counter-screen for ABHD5-PLIN5 interaction inhibitor project, biochemical, split-luciferase complementation, luminescence. shares compounds with ABHD5-PLIN5 inh. inhibition, % at 4 µM. hit rate 77% among 2,200. AID 651674, 2012;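 active = mean inhibition across replicate wells exceeding the computed hit threshold, cut at about 13% in these data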;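 note: light from luciferase halves that rejoin when HNF4 fusion proteins dimerize; 0% = DMSO only wells and the 100% control is not given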
Target sequence (P41235 whole entry, looked up, the tested form may be a part): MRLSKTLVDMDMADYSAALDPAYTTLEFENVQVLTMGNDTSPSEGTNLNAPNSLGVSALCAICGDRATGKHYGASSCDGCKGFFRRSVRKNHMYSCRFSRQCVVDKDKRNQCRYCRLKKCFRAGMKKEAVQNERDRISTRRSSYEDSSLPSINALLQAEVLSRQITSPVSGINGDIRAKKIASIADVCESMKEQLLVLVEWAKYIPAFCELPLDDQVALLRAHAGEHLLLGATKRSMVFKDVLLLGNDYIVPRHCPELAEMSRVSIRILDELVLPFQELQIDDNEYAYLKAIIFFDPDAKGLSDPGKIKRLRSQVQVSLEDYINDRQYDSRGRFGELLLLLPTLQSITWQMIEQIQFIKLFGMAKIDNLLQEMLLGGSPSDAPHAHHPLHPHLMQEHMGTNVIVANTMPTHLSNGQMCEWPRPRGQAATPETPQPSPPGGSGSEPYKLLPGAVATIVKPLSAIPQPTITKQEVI
Numbers without * were called inactive; x = not tested or not shown.

SMILES	APOBEC3G inh	ABHD5-PLIN5 inh	FN deposition inh	A3A deaminase	ABHD5-PLIN5 conf	HNF4 split-luc
C[C@@H]1CN([C@@H](C)CO)C(=O)Cc2cc(NC(=O)Nc3ccc4c(c3)OCO4)ccc2O[C@H]1CN(C)S(=O)(=O)c1ccc(Cl)cc1	x	x	0	x	x	x
CC(C)NC(=O)N1Cc2cc(C(=O)NC3CCCCC3)nc(-c3cccc(-c4cccnc4)c3)c2[C@H]1CCO	x	x	16	x	x	x
CCCC(=O)Nc1ccc2c(c1)OC[C@@H](C)N(C)C[C@@H](C)[C@H](OC)CN(C)C2=O	x	x	4	x	x	x
O=C(O)C[C@@H]1CC[C@H](NC(=O)CCN2CCCCC2)[C@@H](CO)O1	x	x	7	x	x	x
C[C@@H]1CN([C@@H](C)CO)S(=O)(=O)c2ccc(C#CCN(C)C)cc2O[C@@H]1CN(C)Cc1cccnc1	x	x	-1	x	x	x
O=C1ON=C(c2ccccc2)/C1=C/c1ccc(-c2ccccc2[N+](=O)[O-])o1	x	35*	-1	x	102*	107*
COc1cccc2sc(N(CCN(C)C)C(=O)/C=C/c3cccs3)nc12	0	20	2	-3	x	x
CN(C)S(=O)(=O)c1cccc(NC(=O)COC(=O)/C=C/c2ccco2)c1	0	25*	-5	22	22	27*
O=C1C=CC(=O)N1c1ccccc1N1C(=O)C=CC1=O	x	30*	40*	x	64*	109*
CN(C)CCCNc1nc(-c2ccccc2)nc2ccccc12	-8	0	1	-1	x	x
N#Cc1ccccc1Cn1cc(/C=C/[N+](=O)[O-])c2ccccc21	-1	69*	-3	2	100*	96*
O=C(CSc1ncccn1)N1CCN(C(=O)CSc2ncccn2)CC1	-4	3	-5	-3	x	x
COc1ccc(C=CC(=O)c2ccc(OC)c(OC)c2O)cc1OC	x	46*	13	x	55*	44*
C[C@H](CO)N1C[C@H](C)[C@@H](CN(C)C(=O)Nc2ccccc2)OCCCC[C@H](C)Oc2ccc(NC(=O)CCC(F)(F)F)cc2C1=O	x	x	-1	x	x	x
CC(C)c1nnc(NC(=O)CCS(=O)(=O)c2ccccc2)s1	-7	0	-5	-3	x	x
CN(C)c1ccc(-c2[nH][nH]c(=O)c2NC(=O)c2ccccn2)cc1	x	60*	-7	x	7	45*
CC(OC(=O)/C=C/c1ccc2ccccc2n1)C(=O)Nc1ccc(S(N)(=O)=O)cc1 (configuration not stated)	-6	25*	7	3	28*	21*
O=C(N/N=C/C=C/c1ccco1)c1cccc([N+](=O)[O-])c1	21	13	-1	27	x	x
Cc1cc(NC(=O)c2ccno2)no1	-8	-3	x	-4	x	x
CC(=O)c1ccc(OCc2cn(CC(=O)c3ccc(O)cc3)nn2)cc1	x	23*	5	x	20	24*
CCN(C(=O)COC(=O)/C(=C/c1ccccc1)n1nnnc1C)C1CCCCC1	-1	34*	9	2	52*	36*
Cc1cccn2c(=O)nc(SCC(=O)Nc3cccc4ccccc34)nc12	-8	104*	0	11	1	0
C[C@@H]1CN([C@@H](C)CO)C(=O)c2cc(NS(=O)(=O)c3cn(C)cn3)ccc2O[C@@H]1CN(C)C(=O)Nc1ccc(C(F)(F)F)cc1	x	x	1	x	x	x
O=C(O)/C=C/C(=O)c1ccc(O)cc1	-4	86*	1	-1	96*	104*
Cc1ccc(-c2nc(=S)c3c(n2Cc2ccco2)CCCC3)cc1	x	13	x	x	x	x
SMILES	APOBEC3G inh	ABHD5-PLIN5 inh	FN deposition inh	A3A deaminase	ABHD5-PLIN5 conf	HNF4 split-luc
COC(=O)c1ccc(COc2ccccc2/C=C(\C#N)C(=O)Nc2ccc(C)cc2)cc1	-9	1	x	-1	x	x
Cc1ccc(-c2csc(NC(=O)c3ccc(-c4ccccc4)cc3)n2)o1	-8	55*	x	-4	25*	27*
C[C@@H]1CCCCO[C@H](CN(C)Cc2ccncc2)[C@@H](C)CN([C@@H](C)CO)C(=O)c2cc(NC(=O)NC3CCCCC3)ccc2O1	x	x	0	x	x	x
COCCNC(=O)/C(C#N)=C/C=C/c1ccccc1	-5	27*	x	-7	17	18*
O=C(NC[C@H]1N[C@H](CO)[C@@H]1c1ccc(-c2cncnc2)cc1)C1CCCC1	x	x	-2	x	x	x
COc1ccc(-n2sc3ccccc3c2=O)cc1	x	76*	19	x	81*	120*
O=C(NC1CCCCC1)C(c1ccccc1F)n1c(=O)c(-c2ccco2)nc2ccccc21 (configuration not stated)	x	72*	-13	x	85*	31*
CN(C)CCCN(C(=O)c1sc2ccccc2c1Cl)c1nc2ccc(F)cc2s1	-7	25*	-3	1	19	4
C#CCOCCOCCOCCNc1nc(N2CCOCC2)nc(N2CCN(C(=O)CCCCCCCCCCNC(=O)[C@H]([C@@H](C)CC)n3cc(CCCCN=C(N)N)nn3)CC2)n1	4	34*	19	0	3	0
C#CCN(C[C@H]1[C@H](OC(=O)Nc2cccs2)[C@H](OC(=O)Nc2cccs2)C[C@H]2C(=O)N(c3ccccc3)C(=O)[C@@H]12)S(=O)(=O)c1ccc(C)cc1	x	9	x	x	x	x
CN(C)/N=C1\CCS(=O)(=O)c2sccc21	-6	-1	-9	-3	x	x
O=C(NCc1ccco1)c1cc2nc(-c3cccs3)cc(C(F)(F)F)n2n1	-7	23*	x	0	13	16*
CCCc1n(CC(O)COCC2CC=CCC2)c2ccccc2[n+]1C (configuration not stated)	9	1	6	37	x	x
COC(=O)c1ccc(Cc2ccc(C(=O)OC)o2)o1	-6	0	4	0	x	x
Cc1cc(C)cc(N2C(=O)C=CC2=O)c1	x	35*	9	x	29*	89*
O=C(NC1CCCCC1)C(c1ccnc2ccccc12)n1c(=O)c(-c2ccco2)nc2ccccc21 (configuration not stated)	x	55*	-6	x	50*	8
O=C(c1ccc(F)cc1)N1CC(=O)N2[C@H](CO)[C@H](c3ccc(C#CC4CC4)cc3)[C@H]2C1	x	x	-2	x	x	x
CCOC(=O)N1CCc2c(sc(NC(=O)CCS(=O)(=O)c3ccccc3)c2C(N)=O)C1	-4	30*	-1	-3	24*	37*
CCCCn1c(=NC(=O)c2ccco2)c(C(=O)OCC)cc2c(=O)n3cccc(C)c3nc21	10	37*	2	8	10	14*
COc1ccc(C[C@@H]2CCn3cc(nn3)COC[C@@H](C)NC2=O)cc1	x	x	0	x	x	x
C[C@H]1CN([C@@H](C)CO)C(=O)c2cc(/C=C/c3ccccc3)cnc2O[C@H]1CN(C)C(=O)C1CC1	x	x	-1	x	x	x
